Measured values: ChEMBL document CHEMBL1122704, “Syntheses and anthelmintic activity of alkyl 5(6)-(substituted-carbamoyl)- and 5(6)-(disubstituted-carbamoyl)benzimidazole-2-carbamates and related compounds” (1984)
Active and inactive are the calls of the source. No cut-off for these calls is given here.

Tests used:
[1] = tested on: Nippostrongylus brasiliensis; experiment: (§1) Anti-nematode activity against Nippostrongylus brasiliensis in rats at 250 mg/kg; Insignificant activity.; assay type: functional
Rattus norvegicus [2] = experiment: Compound was evaluated for the biological activity against Hymenolepsis nana (rats) at the 250 mg/kg; insignificant activity; assay type: functional, organism-based; set-up: dose 250 mg/kg
Outline: (§2)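 Male rats (25–35 g) infected orally with 200 viable eggs. Infection confirmed by ovoscopic examination on days 17–20 postinoculation. Positive rats dosed orally on day 20 ± 1, initially 250 mg/kg × 1, then lower doses for dose–response. Method of Steward.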

Ancylostoma ceylanicum = experiment: Compound was evaluated for the biological activity against Ancylostoma ceylanicum in hamsters at the 250 mg/kg; assay type: functional
Outline: (§3)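 Hamsters of either sex (40–60 g) infected orally with 60 third-stage larvae. Test compound given orally as a single dose on day 20 ± 1 postinfection, starting at 250 mg/kg × 1. Lower doses were used for active compounds to establish dose–response. Method of Ray et al. as modified locally.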

Rattus norvegicus [3] = experiment: Compound was evaluated for the biological activity against Hymenolepsis nana (rats) at the 250 mg/kg; assay type: functional; outline: as §2
Rattus norvegicus [4] = experiment: Compound was evaluated for the biological activity against Hymenolepsis nana (rats) at the 100 mg/kg; assay type: functional; outline: as §2
Rattus norvegicus [5] = experiment: Compound was evaluated for the biological activity against Hymenolepsis nana (rats)at the 250 mg/kg; insignificant activity; assay type: functional, organism-based; set-up: dose 250 mg/kg; outline: as §2
Cricetinae gen. sp. [6] = experiment: Compound was evaluated for the biological activity against Ancylostoma ceylanicum in hamsters at the 3.12 mg/kg; assay type: functional, Cricetulus griseus; outline: as §3
Rattus norvegicus [7] = experiment: Compound was evaluated for the biological activity against Nippostrongylus brasiliensis in rats at the 250 mg/kg; assay type: functional
Outline: (§4)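 Male rats (25–40 g) inoculated subcutaneously with 500 larvae taken from 6–8-day-old fecal culture. Compounds given orally on day 9 postinfection at 250 mg/kg × 3, with lower doses as follow-up for active compounds. Steward technique as modified by Katiyar and Sen.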

Rattus norvegicus [8] = experiment: Compound was evaluated for the biological activity against Hymenolepsis nana (rats) at the 50 mg/kg; assay type: functional; outline: as §2
Rattus norvegicus [9] = experiment: Compound was evaluated for the biological activity against Nippostrongylus brasiliensis in rats at the 25 mg/kg; assay type: functional; outline: as §4
Rattus norvegicus [10] = experiment: Compound was evaluated for the biological activity against Hymenolepsis nana (rats) aat the 250 mg/kg; assay type: functional; outline: as §2
Rattus norvegicus [11] = experiment: Compound was evaluated for the biological activity against Nippostrongylus brasiliensis in rats at the 100-50 mg/kg; assay type: functional; outline: as §4
Cricetinae gen. sp. [12] = experiment: Compound was evaluated for the biological activity against Ancylostoma ceylanicum in hamsters at the 100-6.25 mg/kg; assay type: functional, Cricetulus griseus; outline: as §3
Cricetinae gen. sp. [13] = experiment: Compound was evaluated for the biological activity against Ancylostoma ceylanicum in hamsters at the 50 mg/kg; assay type: functional, Cricetulus griseus; outline: as §3
Cricetinae gen. sp. [14] = experiment: Compound was evaluated for the biological activity against Ancylostoma ceylanicum in hamsters at the 100 mg/kg; insignificant activity; assay type: functional, organism-based; set-up: dose 100 mg/kg; conditions: Cricetulus griseus; outline: as §3
Cricetinae gen. sp. [15] = experiment: Compound was evaluated for the biological activity against Ancylostoma ceylanicum (hamsters and dogs) at the 50 mg/kg; assay type: functional, Cricetulus griseus
Cricetinae gen. sp. [16] = experiment: Compound was evaluated for the biological activity against Ancylostoma ceylanicum in hamsters at the 100 mg/kg; assay type: functional, Cricetulus griseus; outline: as §3
Rattus norvegicus [17] = experiment: Compound was evaluated for the biological activity against Nippostrongylus brasiliensis (rats) at the 100 mg/kg; assay type: functional; outline: as §4
Cricetinae gen. sp. [18] = experiment: Compound was evaluated for the biological activity against Ancylostoma ceylanicum in hamsters at the 250 mg/kg; insignificant activity; assay type: functional, organism-based; set-up: dose 250 mg/kg; conditions: Cricetulus griseus; outline: as §3
[19] = as §1; assay type: functional
Rattus norvegicus [20] = experiment: Compound was evaluated for the biological activity against Hymenolepsis nana (rats) at the 100-50 mg/kg; assay type: functional; outline: as §2
Canis familiaris (dog) [21] = experiment: Efficiency against Taenia species. (tapeworm) in dog at the 25 x 3 mg/kg; inactive; conditions: at 3 mg/kg
Canis familiaris (dog) [22] = experiment: Efficiency against Toxocara species. (Ascaris) in dog at the 25 x 3 mg/kg
Rattus norvegicus [23] = experiment: Efficiency against L carinii (filarid worm) in cotton (against microfilariae and inactive against adults) rat at 100 x 5 mg/kg (po); assay type: functional
Rattus norvegicus [24] = experiment: Efficiency against L carinii (filarid worm) in cotton (on microfilariae) rat at the 30 x 5 mg/kg (ip); assay type: functional
Mus musculus = experiment: Efficiency against Syphacia obvelata (pinworm) in mouse at the 12.5 x 3 mg/kg; assay type: functional
Outline: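 Adult mice of both sexes (20–30 g) with pinworm infection, assessed by Standon's method. Oral dosing started at 25 mg/kg × 3, followed by lower doses for active compounds. Mebendazole at 50 mg/kg × 3 served as positive control.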

Felis catus [25] = experiment: Efficiency against Ancylostoma tubaeformis (hookworm) in cat at the 25 x 3 mg/kg; assay type: functional
Rattus norvegicus [26] = experiment: Efficiency against L carinii (filarid worm) in cotton (against adults) rat at the 30 x 5 mg/kg (ip); assay type: functional
Rattus norvegicus [27] = experiment: Efficiency against L carinii (filarid worm) in cotton (on adults) rat at the 30 x 5 mg/kg (ip); assay type: functional
Rattus norvegicus [28] = experiment: Efficiency against L carinii (filarid worm) in cotton (against both microfilariae and adults) rat at the 50 x 5 mg/kg (po); inactive; assay type: functional, organism-based; set-up: dose 5 mg/kg; conditions: at 5 mg/kg
Canis familiaris [29] = experiment: Efficiency against Ancylostoma ceylanicum (hookworm) in dog at the 10 x 3 mg/kg; assay type: functional, Canis lupus familiaris
Rattus norvegicus [30] = experiment: Compound was evaluated for the biological activity against Hymenolepsis nana (rats) at the 25 mg/kg; assay type: functional; outline: as §2
Canis familiaris [31] = experiment: Efficiency against Ancylostoma ceylanicum (hookworm) in dog at the 25 x 3 mg/kg; assay type: functional, Canis lupus familiaris
Felis catus [32] = experiment: Efficiency against Ancylostoma tubaeformis (hookworm) in cat at the 10 x 3 mg/kg; inactive; assay type: functional, organism-based; set-up: dose 3 mg/kg; conditions: at 3 mg/kg
Rattus norvegicus [33] = experiment: Efficiency against L carinii (filarid worm) in cotton (against both microfilariae and adults) rat at the 10 x 5 mg/kg (ip); inactive; assay type: functional, organism-based; set-up: dose 5 mg/kg; conditions: at 5 mg/kg
Rattus norvegicus [34] = experiment: Compound was evaluated for the biological activity against Hymenolepsis nana (rats) at the 200 mg/kg; assay type: functional; outline: as §2

| Compound | Activity [1] | Activity (Rattus norvegicus [2]) | Activity (Ancylostoma ceylanicum) | Activity (Rattus norvegicus [3]) | further results |
| --- | --- | --- | --- | --- | --- |
| CCOC(=O)Nc1nc2cc(C(=O)Nc3ccccc3)ccc2[nH]1 | inactive | inactive | 50% |  |  |
| COC(=O)Nc1nc2cc(C(=O)Nc3ncc(C)s3)ccc2[nH]1 | inactive |  | 100% | 100% | Activity (Rattus norvegicus [4]): 100% |
| COC(=O)Nc1nc2cc(C(=O)NCCNC(=O)c3ccc4[nH]c(NC(=O)OC)nc4c3)ccc2[nH]1 | inactive | inactive | 50% |  |  |
| COC(=O)Nc1nc2cc(C(=O)N3CCCCC3)ccc2[nH]1 |  |  | 100% |  | Activity (Rattus norvegicus [5]): inactive |
| COC(=O)Nc1nc2cc(C(=O)Nc3ccccn3)ccc2[nH]1 | inactive | inactive | 95% |  |  |
| COC(=O)Nc1nc2cc(C(=O)N3CCN(c4ccccc4)CC3)ccc2[nH]1 |  |  | 100% |  | Activity (Cricetinae gen. sp. [6]): 77%; Activity (Rattus norvegicus [7]): 100%; Activity (Rattus norvegicus [8]): 100%; Activity (Rattus norvegicus [9]): 86.6%; Activity (Rattus norvegicus [10]): 100%; Activity (Rattus norvegicus [11]): 100%; Activity (Rattus norvegicus [4]): 100%; Activity (Cricetinae gen. sp. [12]): 100% |
| COC(=O)Nc1nc2cc(NC(=O)c3ccc(C(=O)Nc4ccc5[nH]c(NC(=O)OC)nc5c4)cc3)ccc2[nH]1 | inactive | inactive | 100% |  | Activity (Cricetinae gen. sp. [13]): 66.6% |
| CNC(=O)c1ccc2[nH]c(NC(=O)OC)nc2c1 | inactive |  | 95% | 100% |  |
| CCN(CC)C(=O)c1ccc2[nH]c(NC(=O)OC)nc2c1 |  |  | 100% | 100% | Activity (Rattus norvegicus [7]): 100% |
| COC(=O)Nc1nc2cc(C(=O)NC3=NCCS3)ccc2[nH]1 | inactive |  | 100% | 100% | Activity (Cricetinae gen. sp. [13]): 55.5%; Activity (Cricetinae gen. sp. [14]): inactive |
| COC(=O)Nc1nc2cc(C(=O)N(C(C)C)C(C)C)ccc2[nH]1 |  |  | 100% | 100% | Activity (Rattus norvegicus [7]): 100%; Activity (Rattus norvegicus [8]): 100%; Activity (Cricetinae gen. sp. [15]): 88.8%; Activity (Cricetinae gen. sp. [16]): 100%; Activity (Rattus norvegicus [17]): 100% |
| COC(=O)Nc1nc2cc(C(=O)Nc3nccs3)ccc2[nH]1 | inactive | inactive |  |  | Activity (Cricetinae gen. sp. [18]): inactive |
| COC(=O)Nc1nc2cc(C(=O)Nc3ccc(F)cc3)ccc2[nH]1 | inactive |  | 100% | 100% |  |
| COC(=O)Nc1nc2cc(C(=O)NCCc3ccc(NC(=O)c4ccc5[nH]c(NC(=O)OC)nc5c4)cc3)ccc2[nH]1 | inactive | inactive | 50% |  |  |
| COC(=O)Nc1nc2cc(C(=O)Nc3nc4ccc(OC)cc4s3)ccc2[nH]1 |  | inactive |  |  | Activity [19]: 86.6%; Activity (Cricetinae gen. sp. [18]): inactive |
| COC(=O)Nc1nc2cc(C(=O)Nc3ccc(S(=O)(=O)c4ccc(NC(=O)c5ccc6[nH]c(NC(=O)OC)nc6c5)cc4)cc3)ccc2[nH]1 | inactive | inactive | 48.2% |  |  |
| CCOC(=O)Nc1nc2cc(C(=O)NCCc3ccc(OC)c(OC)c3)ccc2[nH]1 |  | inactive |  |  |  |
| COC(=O)Nc1nc2cc(C(=O)Nc3ccccc3)ccc2[nH]1 | inactive |  | 87% |  |  |
| CCCN(CCC)C(=O)c1ccc2[nH]c(NC(=O)OC)nc2c1 | inactive |  | 100% | 100% | Activity (Cricetinae gen. sp. [16]): 75%; Activity (Rattus norvegicus [4]): 100% |
| COC(=O)Nc1nc2cc(C(=O)N3CCN(c4ccccn4)CC3)ccc2[nH]1 |  |  | 100% | 100% | Activity (Cricetinae gen. sp. [6]): 88%; Activity (Rattus norvegicus [7]): 100%; Activity (Rattus norvegicus [20]): 100%; Efficiency (Canis familiaris (dog) [21]): inactive; Efficiency (Canis familiaris (dog) [22]): 100%; Activity (Rattus norvegicus [9]): 60%; Efficiency (Rattus norvegicus [23]): 94.8%; Efficiency (Rattus norvegicus [24]): 97%; Efficiency (Mus musculus): 100%; Activity (Rattus norvegicus [11]): 100%; Efficiency (Felis catus [25]): 100%; Efficiency (Rattus norvegicus [26]): 100%; Efficiency (Rattus norvegicus [27]): 100%; Efficiency (Rattus norvegicus [28]): inactive; Efficiency (Canis familiaris [29]): 100%; Activity (Rattus norvegicus [30]): 100%; Activity (Cricetinae gen. sp. [12]): 100%; Efficiency (Canis familiaris [31]): 100%; Efficiency (Felis catus [32]): inactive; Efficiency (Rattus norvegicus [33]): inactive |
| CCCCNC(=O)c1ccc2[nH]c(NC(=O)OC)nc2c1 | inactive |  | 100% | 100% |  |
| COC(=O)Nc1nc2cc(C(=O)Nc3ccc(Sc4ccc(NC(=O)c5ccc6[nH]c(NC(=O)OC)nc6c5)cc4)cc3)ccc2[nH]1 | inactive | inactive | 48.2% |  |  |
| COC(=O)Nc1nc2cc(C(=O)Nc3cccc(C)n3)ccc2[nH]1 | inactive |  | 100% | 100% | Activity (Cricetinae gen. sp. [16]): 100%; Activity (Cricetinae gen. sp. [13]): 92.5% |
| COC(=O)Nc1nc2cc(C(=O)NC3CCCCC3)ccc2[nH]1 |  | inactive | 100% |  | Activity (Rattus norvegicus [7]): 63.2% |
| COC(=O)Nc1nc2cc(C(=O)N3CCOCC3)ccc2[nH]1 |  |  | 100% | 100% | Activity (Cricetinae gen. sp. [6]): 83%; Activity (Rattus norvegicus [7]): 100%; Activity (Rattus norvegicus [8]): 100%; Activity (Rattus norvegicus [9]): 50%; Activity (Rattus norvegicus [11]): 100%; Activity (Rattus norvegicus [4]): 100%; Activity (Cricetinae gen. sp. [12]): 100% |
| CCCCCCCCNC(=O)c1ccc2[nH]c(NC(=O)OC)nc2c1 | inactive |  | 100% |  | Activity (Rattus norvegicus [34]): 100% |
| COC(=O)Nc1nc2cc(C(=O)Nc3ccncc3)ccc2[nH]1 | inactive | inactive | 75% |  |  |
